# Screening results as filed in PubChem.
# A selection: hits, their analogues and other compounds. The true share with any hit is near 1.8%.
# CHRM4 antagonist = human M4 muscarinic receptor antagonists, primary screen, CHO cells, Fluo-8 calcium fluorescence | Muscarinic acetylcholine receptor M4 (Homo sapiens), P08173 | CHO-hM4 cells, ACh EC80 | inhibition, % at 3 µM | hit rate 0.73% among 360,000 | AID 624125, 2012;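 active = inhibition above its plate's cutoff, the mean inhibition of sample wells plus 3 SD, cut at about 27% in these data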;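 note: 0% = acetylcholine EC80 with DMSO and 100% = DMSO without agonist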
# Target sequence (P08173 whole entry, looked up): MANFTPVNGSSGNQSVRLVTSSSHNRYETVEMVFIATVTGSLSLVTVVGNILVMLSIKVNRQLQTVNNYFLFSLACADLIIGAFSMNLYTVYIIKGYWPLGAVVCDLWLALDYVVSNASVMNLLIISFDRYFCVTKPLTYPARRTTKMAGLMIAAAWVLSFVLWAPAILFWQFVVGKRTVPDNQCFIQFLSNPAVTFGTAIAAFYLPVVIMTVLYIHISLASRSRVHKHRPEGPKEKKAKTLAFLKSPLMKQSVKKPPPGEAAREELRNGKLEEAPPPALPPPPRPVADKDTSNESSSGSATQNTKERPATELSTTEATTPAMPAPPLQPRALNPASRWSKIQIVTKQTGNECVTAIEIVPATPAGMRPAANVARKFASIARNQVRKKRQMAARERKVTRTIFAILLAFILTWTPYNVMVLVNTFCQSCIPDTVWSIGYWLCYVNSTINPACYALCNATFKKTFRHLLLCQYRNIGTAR
# M5 PAM = human M5 muscarinic receptor positive allosteric modulators, primary screen, CHO-K1 cells, Fluo-8 calcium fluorescence; Muscarinic acetylcholine receptor M5 (Homo sapiens), P08912; hit rate 0.3% among 360,000; CHO-K1 hM5, ACh EC20 PAM; 0% = ACh EC20, 100% = ACh EC100; activation, % at 3 µM; AID 624038, 2012;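 active = activation above the run cutoff, the mean activation of all test compounds plus 3 SD, cut at about 18% in these data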
#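 Assay system: CHO-K1 hM5 cells / Incubation: Fluo-8 loading 80 min at 37 °C plus 30 min room temperature / Technique: Fluo-8 calcium dye fluorescence, kinetic read / Repeats: single replicate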
# CHRM4 PAM = human M4 muscarinic receptor positive allosteric modulators, primary screen, CHO-K1 cells, Fluo-8 calcium fluorescence; activation, % at 3 µM; CHO-K1 hM4/Gqi5, ACh EC20; 0% = ACh EC20, 100% = maximal ACh; Muscarinic acetylcholine receptor M4 (Homo sapiens), P08173; hit rate 0.4% among 360,000;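 active = activation above its plate's cutoff, the mean activation of sample wells plus 3 SD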
# M5 ag = human M5 muscarinic receptor agonists, primary screen, CHO-K1 cells, Fluo-8 calcium fluorescence; hit rate 0.19% among 360,000; Muscarinic acetylcholine receptor M5 (Homo sapiens), P08912; AID 624037, 2012; activation, % at 3 µM; CHO-K1 hM5 cells; 0% DMSO wells, 100% maximal acetylcholine response;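 active = activation above the run's mean over test compounds plus 3 SD, cut at about 23% in these data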;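 note: signal is peak over basal fluorescence ratio across the kinetic read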
# M5 antag = human M5 muscarinic receptor antagonists, primary screen, CHO cells, Fluo-8 calcium fluorescence. Muscarinic acetylcholine receptor M5 (Homo sapiens), P08912. CHO-hM5 cells, ACh EC80. inhibition, % at 3 µM. hit rate 0.59% among 360,000. AID 624040, 2012;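 active = inhibition above a per-plate cutoff, the mean of that plate's test compounds plus 3 SD, cut at about 27% in these data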;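 note: 0% = acetylcholine EC80 with DMSO and 100% = DMSO without agonist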
# M4 ag = human M4 muscarinic receptor agonists, primary screen, CHO-K1 cells, Fluo-8 calcium fluorescence. Muscarinic acetylcholine receptor M4 (Homo sapiens), P08173. CHO-K1 hM4/Gqi5; vehicle 0%, full acetylcholine response 100%. activation, % at 3 µM. hit rate 0.14% among 360,000. AID 624127, 2012;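 active = activation above the run mean over all test wells plus 3 SD, cut at about 32% in these data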;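 note: peak over basal fluorescence ratio per well then scaled between controls; 0% = DMSO wells and 100% = acetylcholine at EC100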
# Numbers without * were called inactive.
SMILES,CHRM4 antagonist,M5 PAM,CHRM4 PAM,M5 ag,M5 antag,M4 ag
COCCCN(C(C)=O)c1nc(-c2ccccc2)cs1,-21,4,44*,-4,-8,2
CCOC(=O)c1oc2ccc(CNC3CCCCC3)c(Cl)c2c1C,55*,-8,-17,-4,-6,8
CCOC(=O)c1cnc2ccc(Cl)cc2c1NCCN(C)C,4,0,27*,-2,5,4
CC1(C(=O)O)COC(c2ccc(Cl)cc2)OC1 (configuration not stated),-1,5,9,-3,2,1
CN(C)c1ccc(C(=O)OCC(=O)NC2CCCCC2)cc1,-16,35*,1,1,-15,2
CCOc1ccc(NC(=O)Nc2cccc(C(=O)O)c2)cc1,8,-1,5,-4,5,6
COc1ccc(CC(N)c2csc(Nc3ccc(C(=O)c4ccccc4)cc3)n2)cc1 (configuration not stated),-6,1,3,3,-1,12
Cc1ccc(NC(=O)CS(=O)(=O)c2cn(CC(=O)N3CCOCC3)c3ccccc23)cc1,36*,3,25,-3,-9,2
COc1cccc(C(O)c2ncc(-c3cccc(C(F)(F)F)c3)[nH]2)c1 (configuration not stated),-18,-4,2,1,-6,4
Cc1cc(C)c(CSc2ncc(-c3ccc([N+](=O)[O-])cc3)[nH]2)c(C)c1,36*,-14,-13,-3,19,4
O=C(N/N=C/C(Br)=C\c1ccccc1)c1cccs1,-4,23*,-1,6,-29,2
CCCCCCCCCCCCN1[C@@H](CC(C)=O)c2cc(F)ccc2S1(=O)=O,-9,-1,8,0,0,1
c1cnc2c(C3NCCc4c3[nH]c3ccccc43)cccc2c1 (configuration not stated),38*,-8,-14,2,8,3
C=C1C(=O)C23C(O)C1CCC2C12CCCC(C)(COC(C)=O)C1C(O)C3(O)OC2 (configuration not stated),42*,-5,-7,4,11,3
Cc1c(O)nc(SCC(=O)Nc2ccc3c4c(cccc24)CC3)n(-c2ccccc2)c1=O,11,2,0,-2,2,2
CCCCCCCCC(c1nc2ccccc2[nH]1)N1CCN=C1c1cc2ccccc2[nH]1 (configuration not stated),4,-7,-2,-2,2,8
O=C(CNC(=O)c1nc[nH]c1C(=O)N1CCc2ccccc2C1)OCc1ccccc1,29*,-30,-7,-6,27*,20
COC(=O)c1ccc(-c2nc(O)c3cnccn23)cc1,-3,-1,3,-4,8,34*
CCn1c(=O)n(CC)c2cc(NC(=O)c3ccccc3Cl)ccc21,6,20*,-3,9,-21,0
c1ccc(COc2ccc(CNCc3cccs3)cc2)cc1,33*,-10,-27,-10,5,7
COCCOc1ccc(C(F)(F)F)cc1NC(=O)c1ccccc1,-2,-5,12,1,1,0
CC(C)=C(C#N)c1nc2ccccc2s1,20,-6,-7,18,27*,21
CC(C)CSC1=NSC2=NC(=O)/C(=C\c3coc4ccccc4c3=O)C(=N)N12,52*,-23,-21,168*,68*,89*
COCCNc1nc(Oc2cncc(Cl)c2)c2sccc2n1,-6,-5,-8,-2,-1,4
O=C(CCl)N(c1ccccc1)c1c[nH]c2ccccc12,0,-3,2,-5,-2,2
O=C1c2cccc3c(O)ccc(c23)C(=O)N1c1ccc(Cl)cc1,20,-20,-23,33*,12,75*
